Measurements as given in ChEMBL document CHEMBL1158102, “Biologically active triterpenoid saponins from Acanthopanax senticosus” (J Nat Prod, 2006).
Activity calls are given as the source filed them. The rule behind the calls is not given here.

Each compound was assayed against T1, Pancreatic triacylglycerol lipase (Homo sapiens) (UniProt P16233) (assay: Inhibition of pancreatic lipase assessed as umoles of oleic acic released per millimiter of triolein per hour at 1 mg/mL).
T1 sequence (whole entry): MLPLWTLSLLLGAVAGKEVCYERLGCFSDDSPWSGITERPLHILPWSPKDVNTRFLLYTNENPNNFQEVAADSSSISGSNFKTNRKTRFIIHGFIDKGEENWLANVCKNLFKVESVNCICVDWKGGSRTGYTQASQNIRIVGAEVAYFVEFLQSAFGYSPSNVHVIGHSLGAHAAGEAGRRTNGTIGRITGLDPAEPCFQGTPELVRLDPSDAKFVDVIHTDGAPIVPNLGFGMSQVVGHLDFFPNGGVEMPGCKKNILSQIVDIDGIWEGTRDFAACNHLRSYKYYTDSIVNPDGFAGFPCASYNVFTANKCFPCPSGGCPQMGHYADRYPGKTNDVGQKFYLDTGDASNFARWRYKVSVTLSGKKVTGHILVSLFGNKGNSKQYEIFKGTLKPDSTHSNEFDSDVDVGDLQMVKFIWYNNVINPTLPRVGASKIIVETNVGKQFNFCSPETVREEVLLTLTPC
How it was run: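 Lipase activity measured as rate of oleic acid release from triolein. Substrate: sonicated triolein, phosphatidylcholine and taurocholic acid in 0.1 M TES buffer pH 7.0 with 0.1 M NaCl. Incubated with pancreatic lipase (10 units) and sample for 30 min at 37 °C. Free fatty acids extracted, converted to copper salts, reacted with bathocuproine, absorbance read at 480 nm. Means ± SEM of three experiments.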

Q: `C=C1CC[C@]2(C(=O)O[C@@H]3O[C@H](CO[C@@H]4O[C@H](CO)[C@@H](O[C@@H]5O[C@@H](C)[C@H](O)[C@@H](O)[C@H]5O)[C@H](O)[C@H]4O)[C@@H](O)[C@H](O)[C@H]3O)CC[C@]3(C)C(=CC[C@H]4[C@H]3CC[C@H]3C(C)(C)[C@@H](O[C@@H]5OC[C@H](O)[C@H](O)[C@H]5O[C@@H]5O[C@H](CO)[C@@H](O)[C@H](O)[C@H]5O)CC[C@]43C)[C@@H]2C1` was tested. Which Activity did it give?
A: The Activity was “inactive”.

Q: `C[C@@H]1O[C@@H](O[C@H]2[C@H](O[C@H]3CC[C@]4(C)[C@H]5CC=C6[C@@H]7C[C@](C)(C(=O)O)CC[C@]7(C(=O)O)CC[C@@]6(C)[C@@H]5CC[C@H]4C3(C)C)OC[C@H](O)[C@@H]2O)[C@H](O)[C@H](O)[C@H]1O` was tested. Which inhibition did it give?
A: Its inhibition is 44.9%.

Q: `C=C1CC[C@]2(C(=O)O[C@@H]3O[C@H](CO[C@@H]4O[C@H](COC(C)=O)[C@@H](O[C@@H]5O[C@@H](C)[C@H](O)[C@@H](O)[C@H]5O)[C@H](O)[C@H]4O)[C@@H](O)[C@H](O)[C@H]3O)CC[C@]3(C)C(=CC[C@H]4[C@H]3CC[C@H]3C(C)(C)[C@@H](O[C@@H]5OC[C@H](O)[C@H](O)[C@H]5O)CC[C@]43C)[C@@H]2C1` was tested. Which inhibition did it give?
A: Its inhibition is -46.7%.

Q: With `C=C1CC[C@]2(C(=O)O[C@@H]3O[C@H](CO[C@@H]4O[C@H](COC(C)=O)[C@@H](O[C@@H]5O[C@@H](C)[C@H](O)[C@@H](O)[C@H]5O)[C@H](O)[C@H]4O)[C@@H](O)[C@H](O)[C@H]3O)CC[C@]3(C)C(=CC[C@H]4[C@H]3CC[C@H]3C(C)(C)[C@@H](O[C@@H]5OC[C@H](O)[C@H](O)[C@H]5O[C@@H]5O[C@@H](C)[C@H](O)[C@@H](O)[C@H]5O)CC[C@]43C)[C@@H]2C1` as the compound, how does the inhibition read?
A: The inhibition was -80.5%.

Q: With `CC(=O)OC[C@H]1O[C@@H](OC[C@H]2O[C@@H](OC(=O)[C@]34CCC(C)(C)C[C@H]3C3=CC[C@H]5[C@@H](CC[C@H]6C(C)(C)[C@@H](O[C@@H]7OC[C@H](O)[C@H](O)[C@H]7O[C@@H]7O[C@H](CO)[C@@H](O)[C@H](O)[C@H]7O)CC[C@]56C)[C@]3(C)CC4)[C@H](O)[C@@H](O)[C@@H]2O)[C@H](O)[C@@H](O)[C@@H]1O[C@@H]1O[C@@H](C)[C@H](O)[C@@H](O)[C@H]1O` as the compound, how does the Activity read?
A: Its Activity is “inactive”.

Q: With `C[C@@H]1O[C@@H](O[C@H]2[C@H](O[C@H]3CC[C@]4(C)[C@H]5CC=C6[C@@H]7CC(C)(C)CC[C@]7(C(=O)O[C@@H]7O[C@H](CO[C@@H]8O[C@H](CO)[C@@H](O[C@@H]9O[C@@H](C)[C@H](O)[C@@H](O)[C@H]9O)[C@H](O)[C@H]8O)[C@@H](O)[C@H](O)[C@H]7O)CC[C@@]6(C)[C@]5(C)CC[C@H]4C3(C)C)OC[C@H](O)[C@@H]2O)[C@H](O)[C@H](O)[C@H]1O` as the compound, how does the Activity read?
A: Its Activity is “inactive”.

Q: For `C=C(C)[C@@H]1CC[C@]2(C(=O)O[C@@H]3O[C@H](CO[C@@H]4O[C@H](CO)[C@@H](O[C@@H]5O[C@@H](C)[C@H](O)[C@@H](O)[C@H]5O)[C@H](O)[C@H]4O)[C@@H](O)[C@H](O)[C@H]3O)CC[C@]3(C)[C@H](CC[C@@H]4[C@@](C)(CCC(=O)O)[C@H](C(=C)C)CC[C@]43C)[C@@H]12`, which inhibition is on record?
A: The inhibition was 44.6%.

Q: For `C=C(C)[C@@H]1CC[C@]2(C(=O)O[C@@H]3O[C@H](CO[C@@H]4O[C@H](CO)[C@@H](O[C@@H]5O[C@@H](C)[C@H](O)[C@@H](O)[C@H]5O)[C@H](O)[C@H]4O)[C@@H](O)[C@H](O)[C@H]3O)CC[C@]3(C)[C@H](C[C@H]4OC(=O)C[C@@H](O)[C@]5(C)[C@@H]4[C@@]3(C)CC[C@H]5C(=C)C)[C@@H]12`, which inhibition is on record?
A: Its inhibition is 56.1%.

Q: With `C=C1CC[C@]2(C(=O)O[C@@H]3O[C@H](CO[C@@H]4O[C@H](COC(C)=O)[C@@H](O[C@@H]5O[C@@H](C)[C@H](O)[C@@H](O)[C@H]5O)[C@H](O)[C@H]4O)[C@@H](O)[C@H](O)[C@H]3O)CC[C@]3(C)C(=CC[C@H]4[C@H]3CC[C@H]3C(C)(C)[C@@H](O[C@@H]5OC[C@H](O)[C@H](O)[C@H]5O[C@@H]5O[C@H](CO)[C@@H](O)[C@H](O)[C@H]5O)CC[C@]43C)[C@@H]2C1` as the compound, how does the Activity read?
A: The Activity was “inactive”.

Q: For `CC(=O)OC[C@H]1O[C@@H](OC[C@H]2O[C@@H](OC(=O)[C@]34CCC(C)(C)C[C@H]3C3=CC[C@H]5[C@@H](CC[C@H]6C(C)(C)[C@@H](O[C@@H]7OC[C@H](O)[C@H](O)[C@H]7O[C@@H]7O[C@@H](C)[C@H](O)[C@@H](O)[C@H]7O)CC[C@]56C)[C@]3(C)CC4)[C@H](O)[C@@H](O)[C@@H]2O)[C@H](O)[C@@H](O)[C@@H]1O[C@@H]1O[C@@H](C)[C@H](O)[C@@H](O)[C@H]1O`, which Activity is on record?
A: Its Activity is “inactive”.

Q: How did the Activity turn out when `C[C@@H]1O[C@@H](O[C@H]2[C@H](O)[C@@H](O)[C@H](OC[C@H]3O[C@@H](OC(=O)[C@]45CCC(C)(C)C[C@H]4C4=CC[C@@H]6[C@@]7(C)CC[C@H](O[C@@H]8OC[C@H](O)[C@H](O)[C@H]8O)C(C)(C)[C@@H]7CC[C@@]6(C)[C@]4(C)CC5)[C@H](O)[C@@H](O)[C@@H]3O)O[C@@H]2CO)[C@H](O)[C@H](O)[C@H]1O` was run?
A: The Activity was “inactive”.

Q: `C[C@@H]1O[C@@H](O[C@H]2[C@H](O[C@H]3CC[C@]4(C)[C@H]5CC=C6[C@@H]7CC(C)(C)CC[C@]7(C(=O)O[C@@H]7O[C@H](CO[C@@H]8O[C@H](CO)[C@@H](O[C@@H]9O[C@@H](C)[C@H](O)[C@@H](O)[C@H]9O)[C@H](O)[C@H]8O)[C@@H](O)[C@H](O)[C@H]7O)[C@H](O)C[C@@]6(C)[C@@H]5CC[C@H]4C3(C)C)OC[C@H](O)[C@@H]2O)[C@H](O)[C@H](O)[C@H]1O` was tested. Which inhibition did it give?
A: The inhibition was 38.3%.

Q: For `C=C1CC[C@]2(C(=O)O[C@@H]3O[C@H](CO[C@@H]4O[C@H](CO)[C@@H](O[C@@H]5O[C@@H](C)[C@H](O)[C@@H](O)[C@H]5O)[C@H](O)[C@H]4O)[C@@H](O)[C@H](O)[C@H]3O)CC[C@]3(C)C(=CC[C@H]4[C@H]3CC[C@H]3C(C)(C)[C@@H](O[C@@H]5OC[C@H](O)[C@H](O)[C@H]5O)CC[C@]43C)[C@@H]2C1`, which inhibition is on record?
A: The inhibition was 46.5%.

Q: With `C=C1CC[C@]2(C(=O)O[C@@H]3O[C@H](CO[C@@H]4O[C@H](CO)[C@@H](O[C@@H]5O[C@@H](C)[C@H](O)[C@@H](O)[C@H]5O)[C@H](O)[C@H]4O)[C@@H](O)[C@H](O)[C@H]3O)CC[C@]3(C)C(=CC[C@H]4[C@H]3CC[C@H]3C(C)(C)[C@@H](O[C@@H]5OC[C@H](O)[C@H](O)[C@H]5O[C@@H]5O[C@@H](C)[C@H](O)[C@@H](O)[C@H]5O)CC[C@]43C)[C@@H]2C1` as the compound, how does the Activity read?
A: Its Activity is “inactive”.

Q: How did the inhibition turn out when `C[C@@H]1O[C@@H](O[C@H]2[C@H](O[C@H]3CC[C@]4(C)[C@H]5CC=C6[C@@H]7C[C@](C)(CO)CC[C@]7(C(=O)O)CC[C@@]6(C)[C@@H]5CC[C@H]4C3(C)C)OC[C@H](O)[C@@H]2O)[C@H](O)[C@H](O)[C@H]1O` was run?
A: The inhibition was 33%.
